# Activity calls are given as the source filed them. No cut-off for these calls is given here.
# Experiments:
# CCRF-CEM [1] = test: Antiviral activity against HIV2 assessed as inhibition of HIV2-induced cytopathicity in CEM cells; type: functional, cell-based
# Procedure, shortened: (§1)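 CEM and MT-4 cell cultures infected with HIV-1 or HIV-2, with compounds diluted into culture medium from DMSO stocks. Antiviral activity is read at day 4 post-infection and reported as EC50.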
# [2] = biological target: T1, CD26 (Dipeptidyl peptidase 4) (Homo sapiens, UniProt P27487); test: Inhibition of CD26-catalyzed GlyPro-pNA hydrolysis at 100 uM; details: CD26 (dipeptidyl peptidase 4) enzyme, probe GlyPro-pNA
# [3] = biological target: T1, CD26 (Dipeptidyl peptidase 4); test: Inhibition of CD26-catalyzed GlyPro-pNA hydrolysis at 20 uM; details: CD26 (dipeptidyl peptidase 4) enzyme, probe GlyPro-pNA
# Dipeptidyl peptidase 4 [4] = biological target: T2, Dipeptidyl peptidase 4 (Homo sapiens, UniProt P27487); test: Conversion of prodrug to parent drug NAP-TSAO-T catalyzed by CD26 after 1 hr; type: ADME; set-up: concentration or dose not given beside the values
# CCRF-CEM [5] = test: Antiviral activity against HIV1 assessed as inhibition of HIV1-induced cytopathicity in CEM cells; type: functional, cell-based; details: Homo sapiens; procedure, shortened: as §1
# MT4 [6] = test: Antiviral activity against HIV1 assessed as inhibition of HIV1-induced cytopathicity in MT4 cells; type: functional, cell-based; details: Homo sapiens; procedure, shortened: as §1
# MT4 [7] = test: Antiproliferative activity against human MT4 cell line; type: functional
# Procedure, shortened: (§2)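 Cytostatic assay: compounds made up as DMSO stocks and diluted in culture medium. CC50 is the concentration that inhibits MT-4 or CEM cell proliferation by 50%.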
# CCRF-CEM [8] = test: Antiproliferative activity against human CEM cell line; type: functional; procedure, shortened: as §2
# [9] = biological target: Human immunodeficiency virus type 1 reverse transcriptase (Human immunodeficiency virus 1, UniProt Q72547); test: Inhibition of recombinant HIV1 reverse transcriptase
# MT4 [10] = test: Antiviral activity against HIV2 assessed as inhibition of HIV2-induced cytopathicity in MT4 cells; type: functional, cell-based; procedure, shortened: as §1
# Dipeptidyl peptidase 4 [11] = biological target: T2, Dipeptidyl peptidase 4; test: Conversion of prodrug to parent drug NAP-TSAO-T catalyzed by CD26 after 4 hrs; type: ADME; set-up: concentration or dose not given beside the values
# Dipeptidyl peptidase 4 [12] = biological target: T2, Dipeptidyl peptidase 4; test: Conversion of prodrug to parent drug NAP-TSAO-T catalyzed by CD26 after 24 hrs; type: ADME; set-up: concentration or dose not given beside the values
# Homo sapiens [13] = species: Homo sapiens; test: Conversion of prodrug to parent drug NAP-TSAO-T catalyzed by 2.5% human serum after 3 hrs; type: ADME, organism-based
# Procedure, shortened: (§3)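 Prodrug at 50 µM incubated at 37 °C with human or bovine serum diluted in PBS (5, 2.5, 1 or 0.5%). Samples are quenched in cold methanol and centrifuged, and the supernatant is run on reverse-phase RP-8 HPLC (phosphate/heptanesulfonate pH 3.2–acetonitrile gradient). Parent compound formed is quantified at 3, 6 or 24 h.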
# Homo sapiens [14] = species: Homo sapiens; test: Conversion of prodrug to parent drug NAP-TSAO-T catalyzed by 2.5% human serum after 6 hrs; type: ADME, organism-based; procedure, shortened: as §3
# Bos taurus [15] = species: Bos taurus; test: Conversion of prodrug to parent drug NAP-TSAO-T catalyzed by bovin serum after 6 hrs; type: ADME, organism-based; details: cattle; procedure, shortened: as §3
# Bos taurus [16] = species: Bos taurus; test: Conversion of prodrug to parent drug NAP-TSAO-T catalyzed by bovin serum after 24 hrs; type: ADME, organism-based; details: cattle; procedure, shortened: as §3
# T2 sequence (P27487 whole entry): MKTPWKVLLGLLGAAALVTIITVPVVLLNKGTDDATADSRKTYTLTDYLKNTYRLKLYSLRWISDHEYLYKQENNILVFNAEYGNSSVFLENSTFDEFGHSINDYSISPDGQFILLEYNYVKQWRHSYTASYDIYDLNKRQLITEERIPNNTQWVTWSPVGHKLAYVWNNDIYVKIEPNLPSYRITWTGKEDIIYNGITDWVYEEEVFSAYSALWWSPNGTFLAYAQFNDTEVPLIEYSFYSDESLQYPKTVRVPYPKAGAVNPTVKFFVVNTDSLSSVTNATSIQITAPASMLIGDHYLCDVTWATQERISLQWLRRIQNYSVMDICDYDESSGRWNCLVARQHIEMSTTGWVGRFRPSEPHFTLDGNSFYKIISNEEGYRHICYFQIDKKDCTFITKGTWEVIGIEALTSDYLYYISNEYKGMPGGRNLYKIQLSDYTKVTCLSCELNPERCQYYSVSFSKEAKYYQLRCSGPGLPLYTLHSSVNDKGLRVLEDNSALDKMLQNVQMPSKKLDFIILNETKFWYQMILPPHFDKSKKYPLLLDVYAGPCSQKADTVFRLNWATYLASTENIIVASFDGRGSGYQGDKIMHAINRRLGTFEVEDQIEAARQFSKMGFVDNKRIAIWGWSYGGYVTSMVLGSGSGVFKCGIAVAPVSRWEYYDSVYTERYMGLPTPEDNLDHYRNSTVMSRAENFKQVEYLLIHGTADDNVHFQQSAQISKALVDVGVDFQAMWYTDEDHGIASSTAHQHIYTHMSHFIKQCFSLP
# T1 sequence (P27487 whole entry): as above
smiles,measurement,setting,value
Cc1cn(C2OC(CO[Si](C)(C)C(C)(C)C)C3(OS(=O)(=O)C=C3N)C2O[Si](C)(C)C(C)(C)C)c(=O)n(CCCNC(=O)[C@@H]2CCCN2C(=O)[C@@H](N)C(C)C)c1=O (stereo partly specified),Activity,CCRF-CEM [1],inactive
same,inhibition at 100 µM,[2],70%
same,inhibition at 20 µM,[3],50%
same,Activity,Dipeptidyl peptidase 4 [4],37%
same,EC50,CCRF-CEM [5],0.13 µM
same,EC50,MT4 [6],0.3 µM
same,CC50,MT4 [7],11 µM
same,CC50,CCRF-CEM [8],10 µM
same,IC50,[9],6.6 µM
same,Activity,MT4 [10],inactive
same,Activity,Dipeptidyl peptidase 4 [11],62%
same,Activity,Dipeptidyl peptidase 4 [12],61%
same,Activity,Homo sapiens [13],30%
same,Activity,Homo sapiens [14],50%
same,Activity,Bos taurus [15],20%
same,Activity,Bos taurus [16],50%
